The test system of test [1] is K562. The test is described as follows: Induction of cell cycle arrest in Homo sapiens (human) K562 cells assessed as decrease in G2/M phase cells after 48 hr by PI-staining based flow cytometric analysis. It is filed as functional. The essentials: (§1)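 Cells treated 48 h with DMSO solvent controls, washed in cold PBS and fixed in 70% ethanol at −20°C for at least 24 h. Stained 30 min in the dark at room temperature with 50 μg/ml PI and 100 μg/ml RNase in PBS/0.1% Triton X-100. DNA content measured by flow cytometry and phase percentages modelled; mean ± SD, n ≥ 4.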
In general terms: Flow cytometry measures light scatter and fluorescence of single cells or particles in a stream.

The test system of test [2] is K562. Put plainly: Induction of cell cycle arrest in Homo sapiens (human) K562 cells assessed as cells accumulation of G1/S phase cells after 48 hr by PI-staining based flow cytometric analysis. In kind it is functional. An outline of the steps:
as §1

The subject of test [3] is K562. The test is described as follows: Induction of cell cycle arrest in Homo sapiens (human) K562 cells assessed as accumulation of G1 phase cells after 48 hr by PI-staining based flow cytometric analysis. In kind it is functional. An outline of the steps:
as §1

Test [4] has as its system HL-60. The test is described as follows: Induction of cell cycle arrest in Homo sapiens (human) HL60 cells assessed as decrease in G2/M phase cells after 48 hr by PI-staining based flow cytometric analysis. In kind it is functional. An outline of the steps:
as §1

Test [5] has as its system HL-60. Put plainly: Induction of cell cycle arrest in Homo sapiens (human) HL60 cells assessed as cells accumulation of G1/S phase cells after 48 hr by PI-staining based flow cytometric analysis. It is filed as functional. The essentials:
as §1

The subject of test [6] is HL-60. The test is described as follows: Induction of cell cycle arrest in Homo sapiens (human) HL60 cells assessed as accumulation of G1 phase cells after 48 hr by PI-staining based flow cytometric analysis. It is filed as functional. An outline of the steps:
as §1

In test [7] the test system is K562. Put plainly: Induction of apoptosis in Homo sapiens (human) K562 cells assessed as mitochondrial membrane depolarization at 10 uM after 48 hr by JC-1 staining based flow cytometric analysis (reference value: 6.1 +/- 0.9%). It is filed as functional.
Test [8] deals with HL-60. The test is described as follows: Induction of apoptosis in Homo sapiens (human) HL60 cells assessed as mitochondrial membrane depolarization at 5 uM after 48 hr by JC-1 staining based flow cytometric analysis (reference value: 7.7 +/- 2.4%). In kind it is functional.
Test [9] relates to K562. The test is described as follows: Induction of apoptosis in Homo sapiens (human) K562 cells from 24 to 48 hr by annexinV/PI-staining based flow cytometric analysis. In kind it is functional, cell-based. An outline of the steps:
(§2)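 Cells seeded at 2.5 × 10^5 cells/ml in RPMI-1640/10% FBS, treated 24 or 48 h, DMSO solvent controls. Rinsed twice in cold PBS and resuspended at 2 × 10^6 cells/ml in binding buffer. Labelled with annexin V-FITC and PI for 15 min at room temperature in the dark. Flow cytometry within 1 h; mean ± SD, n ≥ 4.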

Test [10] deals with HL-60. Put plainly: Induction of apoptosis in Homo sapiens (human) HL60 cells from 24 to 48 hr by annexinV/PI-staining based flow cytometric analysis. It is filed as functional, cell-based. The essentials:
as §2

Test [11] deals with K562. Put plainly: Induction of apoptosis in Homo sapiens (human) K562 cells at 10 to 20 uM by annexinV/PI-staining based flow cytometric analysis. Conditions: TDE = time-dependent effect. It is filed as functional, cell-based. An outline of the steps:
as §2

The subject of test [12] is HL-60. The test is described as follows: Induction of apoptosis in Homo sapiens (human) HL60 cells at 5 to 8 uM by annexinV/PI-staining based flow cytometric analysis. It is filed as functional, cell-based. Conditions: TDE = time-dependent effect. The essentials:
as §2

For test [13], the system named is K562. Put plainly: Induction of apoptosis in Homo sapiens (human) K562 cells assessed as PARP cleavage at 10 uM after 48 hr by FITC conjugated antiPARP-staining based flow cytometric analysis. It is filed as functional, cell-based. An outline of the steps: (§3)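 Cells in RPMI-1640 with 10% heat-inactivated FBS, seeded at 2.5 × 10^5 cells/ml and treated from DMSO solution. Controls got the same solvent volume. Harvested 48 h post-treatment and washed twice in PBS. Stained with FITC anti-PARP antibody specific for the 85 kDa cleaved fragment. Flow cytometry reported fluorescence intensity, with negative (M1) and positive (M2) gates.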

The test system of test [14] is K562. Put plainly: Induction of cell cycle arrest in Homo sapiens (human) K562 cells assessed as G2/M phase cells at 10 uM after 48 hr by PI-staining based flow cytometric analysis (reference value: 19.1 +/- 3.9%). In kind it is functional. An outline of the steps: as §1
In test [15] the test system is K562. Put plainly: Induction of cell cycle arrest in Homo sapiens (human) K562 cells assessed as S phase cells at 10 uM after 48 hr by PI-staining based flow cytometric analysis (reference value: 43.3 +/- 3.4%). It is filed as functional. The essentials: as §1
Test [16] concerns K562. Put plainly: Induction of cell cycle arrest in Homo sapiens (human) K562 cells assessed as G1 phase cells at 10 uM after 48 hr by PI-staining based flow cytometric analysis (reference value: 37.6 +/- 3.2 %). In kind it is functional. An outline of the steps:
as §1

Test [17] concerns HL-60. The test is described as follows: Induction of apoptosis in Homo sapiens (human) HL60 cells assessed as PARP cleavage at 8 uM after 48 hr by FITC conjugated antiPARP-staining based flow cytometric analysis. It is filed as functional, cell-based. An outline of the steps: as §3
Test [18] deals with HL-60. Put plainly: Induction of apoptosis in Homo sapiens (human) HL60 cells assessed as apoptotic nuclei at 8 uM after 48 hr by DAPI/sulforhodamine 101-stainihng based fluorescence micrscopic analysis. In kind it is functional, cell-based. The essentials:
(§4)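 Exponentially growing cells seeded at 2.5 × 10^5 cells/ml, exposed 48 h, DMSO solvent controls. Washed in cold PBS and fixed in 70% ethanol at −20°C for at least 24 h. Stained with 1.0 μg/ml DAPI plus 20 μg/ml sulforhodamine 101. Nuclear morphology scored by fluorescence microscopy.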

The test system of test [19] is HL-60. Put plainly: Induction of apoptosis in Homo sapiens (human) HL60 cells assessed as concentrated chromatin at 8 uM after 48 hr by DAPI/sulforhodamine 101-stainihng based fluorescence micrscopic analysis. In kind it is functional, cell-based. An outline of the steps:
as §4

Test [20] deals with K562. Put plainly: Induction of cell cycle arrest in Homo sapiens (human) K562 cells assessed as G1 phase cells at 20 uM after 48 hr by PI-staining based flow cytometric analysis (reference value: 37.6 +/- 3.2 %). In kind it is functional. The essentials: as §1
For test [21], the system named is K562. Put plainly: Induction of cell cycle arrest in Homo sapiens (human) K562 cells assessed as G2/M phase cells at 20 uM after 48 hr by PI-staining based flow cytometric analysis (reference value: 19.1 +/- 3.9%). It is filed as functional. An outline of the steps:
as §1

Test [22] concerns K562. The test is described as follows: Induction of cell cycle arrest in Homo sapiens (human) K562 cells assessed as S phase cells at 20 uM after 48 hr by PI-staining based flow cytometric analysis (reference value: 43.3 +/- 3.4%). It is filed as functional. The essentials: as §1

Activity calls are given as the source filed them. The rule behind the calls is not given here.

In the case of `Br.C=CCNC(=N)SCc1c(Br)c(Br)c(Br)c(Br)c1Br`, the Activity entry with K562 [1], in the test on K562 [2], in the test with K562 [3], in the test on HL-60 [4], in the test on HL-60 [5] and in the test with HL-60 [6] was “Dose-dependent effect” throughout. The Activity with K562 [7] is 60%; in the test on HL-60 [8], 12.8%; in the test with K562 [9], “Dose-dependent effect”; in the test on HL-60 [10], “Dose-dependent effect”; in the test with K562 [11], “tde”; with HL-60 [12], “tde”.

With `Br.CNC(=N)SCc1c(Br)c(Br)c(Br)c(Br)c1Br`, the Activity entry in the test with K562 [1], with K562 [2], in the test on K562 [3], in the test with HL-60 [4], in the test with HL-60 [5] and with HL-60 [6] was “Dose-dependent effect” in each case. Further, the Activity in the test with K562 [7] was 81.8%; with HL-60 [8], 24.4%; in the test on K562 [9], “Dose-dependent effect”; with HL-60 [10] it was “Dose-dependent effect”; with K562 [11], “tde”; with HL-60 [12] it was “tde”. The result with K562 [13] was Active.

With `Br.CCNC(=N)SCc1c(Br)c(Br)c(Br)c(Br)c1Br`, the Activity entry with K562 [1], with K562 [2], in the test on K562 [3], in the test on HL-60 [4], in the test with HL-60 [5] and in the test on HL-60 [6] was “Dose-dependent effect” in each case. Further, the Activity was 62.2% in the test with K562 [7]; 30.1% in the test on HL-60 [8]; “Dose-dependent effect” in the test on K562 [9]; “Dose-dependent effect” in the test on HL-60 [10]; “tde” in the test on K562 [11]; “tde” in the test on HL-60 [12].

`Br.N=C(N)SCc1c(Br)c(Br)c(Br)c(Br)c1Br`: the Activity result in the test on K562 [1], in the test on K562 [2], in the test on K562 [3], in the test with HL-60 [4], in the test on HL-60 [5] and in the test on HL-60 [6] was “Dose-dependent effect” throughout. The Activity in the test on K562 [7] is 63.8%; in the test on HL-60 [8], 21.9%; with K562 [9], “Dose-dependent effect”; in the test on HL-60 [10], “Dose-dependent effect”; in the test on K562 [11], “tde”; in the test on HL-60 [12], “tde”.

For the molecule `Br.C/N=C(/NC)SCc1c(Br)c(Br)c(Br)c(Br)c1Br`, the Activity was 9% in the test on K562 [14]; 35.5% in the test on K562 [15]; 55.5% in the test on K562 [16]; “Dose-dependent effect” in the test on K562 [1]; “Dose-dependent effect” in the test with K562 [2]; “Dose-dependent effect” in the test on K562 [3]. Also, the Activity entry is “Dose-dependent effect” with HL-60 [4]; “Dose-dependent effect” in the test with HL-60 [5]; “Dose-dependent effect” in the test on HL-60 [6]; 77.7% in the test with K562 [7]; 93.1% in the test with HL-60 [8]; “Dose-dependent effect” in the test with K562 [9]. Moreover, the Activity entry was “Dose-dependent effect” in the test on HL-60 [10]; “tde” with K562 [11]; “tde” in the test on HL-60 [12]; 55% with K562 [20]; 2.5% in the test with K562 [21]; 42.5% in the test on K562 [22]. The outcome in the test with HL-60 [17], in the test with HL-60 [18] and in the test on HL-60 [19] was Active.

(Values after ChEMBL document CHEMBL3045648, “Proapoptotic effects of novel pentabromobenzylisothioureas in human leukemia cell lines” (2012).)
